# Compound activity (PubChem BioAssay)
# MrgX1 antagonist – human MrgX1 receptor antagonism, primary screen. MRGX1-HEK293 calcium flux, Fluo-4, BAM8-22 antagonism; hits give low values. B-score at 10 µM. 310,000 compounds, 1.3% hits;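 active = calcium-response B-score plate-corrected more than 3 library SD below zero, starting fluorescence within 5 deviations, no agonist response on first addition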;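 note: peak minus trough fluorescence over baseline after final BAM8-22 challenge near maximal dose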
# RGS4 act – RGS4 potentiation or activation | 310,000 compounds, 0.92% hits | HEK293 M3R/inducible RGS4, carbachol calcium flux Fluo4; hits give low values | B-score at 10 µM;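 active = B-score of the integrated calcium signal more than 4 SD below the library mean, with starting fluorescence not abnormally high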;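 note: negative B-score means reduced calcium response which marks RGS4 activation or potentiation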
#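 Assay system: HEK293 FlpIn-TREx cells, stable M3R, doxycycline-inducible RGS4 / Probe or stimulus: carbachol, ECmax concentration / Times: overnight RGS4 induction, 30 min dye load 37 °C, 20 min compound RT / Signal: kinetic calcium fluorescence imaging with Fluo4-AM dye, 2 µM / Measure: Agonist-evoked peak-minus-minimum fluorescence over baseline, integrated ratio, B score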
# RGS4 inh – inhibitors of human RGS4 | HEK293 M3R/RGS4 inducible, Fluo-4 calcium flux; hits give high values; triggered by carbachol at its EC20 | B-score at 10 µM | 310,000 compounds, 0.45% hits | AID 463165;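 active = B-score, a plate-corrected calcium signal, over three deviations above library mean, with baseline fluorescence within five deviations of library mean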;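 note: RGS4 expression induced by doxycycline in cells with stable M3 receptor; B-score is computed from the integrated fluorescence ratio over baseline after carbachol; higher B-score means a larger calcium signal and so more RGS4 inhibition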
# MrgX1 ag – activates human MrgX1 receptor signaling | Q96LB2 | MrgX1-HEK293 cells, Fluo-4 calcium fluorescence, agonist mode; hits give high values | B-score at 10 µM | 310,000 compounds, 0.44% hits | AID 588627;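 active = calcium response B-score plate-corrected fluorescence ratio at least 3 library SD, with starting fluorescence B-score inside 5 SD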
#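 Assay system: MrgX1-expressing HEK293 cells / Amount: fifteen thousand cells per well / Doses: test compound in the initial addition of three / Timing: cells plated overnight, dye loaded 0.5 h 37 °C, 0.5 h room temperature / Technique: kinetic calcium dye fluorescence, Fluo-4 NW / Control set: positive and negative controls per plate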
# MrgX1 PAM – allosterically activates human MrgX1 receptor signaling. Q96LB2. MrgX1-HEK293, Fluo-4 calcium flux, FDSS; hits give high values. B-score at 10 µM. 310,000 compounds, 0.63% hits;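 active = plate-corrected calcium response at least 3 library SD above typical, normal starting fluorescence, not activating the receptor alone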;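 note: compound read alongside a low EC10 to EC30 dose of BAM8-22 agonist; peak minus trough fluorescence over baseline measured at the second addition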
# KCC2 mod – modulators of human KCC2 chloride dependent transport | 190,000 compounds, 2.2% hits | KCC2 cells, thallium flux FluoZin-2 fluorescence | B-score of Tl+ flux slope (higher = more flux/activation; lower = inhibition) at 10 µM;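 active = thallium flux slope and its plate-corrected score both differing from the plate sample mean at a set confidence after two filtering rounds, in either direction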;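 note: slope of fluorescence scaled to starting intensity during 10 to 20 s after thallium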
# Target sequence (Q9H2X9 whole entry, looked up): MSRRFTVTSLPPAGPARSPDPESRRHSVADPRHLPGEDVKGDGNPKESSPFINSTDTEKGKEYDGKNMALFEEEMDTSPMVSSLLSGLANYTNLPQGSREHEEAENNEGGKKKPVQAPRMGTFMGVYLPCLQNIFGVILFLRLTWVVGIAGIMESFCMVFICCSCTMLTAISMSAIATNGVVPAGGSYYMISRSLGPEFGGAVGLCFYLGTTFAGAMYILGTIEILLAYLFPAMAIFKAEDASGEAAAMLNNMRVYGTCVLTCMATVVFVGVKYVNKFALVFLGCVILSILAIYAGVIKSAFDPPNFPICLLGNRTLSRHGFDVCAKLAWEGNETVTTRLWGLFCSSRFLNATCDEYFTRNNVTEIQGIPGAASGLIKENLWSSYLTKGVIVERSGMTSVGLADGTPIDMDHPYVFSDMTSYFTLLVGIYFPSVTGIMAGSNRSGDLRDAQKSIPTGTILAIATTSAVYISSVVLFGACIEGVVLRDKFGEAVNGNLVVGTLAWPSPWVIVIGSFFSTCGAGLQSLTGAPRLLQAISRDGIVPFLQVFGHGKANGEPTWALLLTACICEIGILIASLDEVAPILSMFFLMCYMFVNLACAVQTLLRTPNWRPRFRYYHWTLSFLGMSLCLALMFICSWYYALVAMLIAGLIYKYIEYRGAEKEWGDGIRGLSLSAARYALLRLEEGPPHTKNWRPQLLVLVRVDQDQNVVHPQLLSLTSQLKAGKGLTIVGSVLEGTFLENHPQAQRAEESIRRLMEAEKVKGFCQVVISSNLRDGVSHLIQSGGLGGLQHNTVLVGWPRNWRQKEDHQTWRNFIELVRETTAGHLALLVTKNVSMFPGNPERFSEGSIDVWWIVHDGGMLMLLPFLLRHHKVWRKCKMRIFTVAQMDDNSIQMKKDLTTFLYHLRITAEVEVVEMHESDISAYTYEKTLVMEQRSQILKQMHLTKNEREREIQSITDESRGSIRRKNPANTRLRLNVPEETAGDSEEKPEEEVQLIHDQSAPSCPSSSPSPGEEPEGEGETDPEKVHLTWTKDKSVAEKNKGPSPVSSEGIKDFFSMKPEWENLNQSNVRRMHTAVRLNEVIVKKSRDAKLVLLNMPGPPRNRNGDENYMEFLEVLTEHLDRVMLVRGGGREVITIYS
# KCC2 secondary – KCC2 (human) modulation, secondary assay; normalised thallium flux (F/F0 slope) at 10 µM; HEK293-KCC2, thallium flux, FluoZin2 fluorescence; hits give high values; shares compounds with KCC2 mod; AID 1713; 3,700 compounds, 15% hits;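 active = thallium flux slope above the same plate's solvent-only control mean plus 3 SD; inconclusive = the two replicate wells disagree; inactive = no significant difference from solvent-only control wells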
# KCC2 bumet counter – thallium flux despite bumetanide block in KCC2 cells, secondary assay 3; normalized thallium flux at 10 µM; shares compounds with KCC2 mod; HEK293-KCC2 + bumetanide/ouabain, thallium flux FluoZin2; hits give high values; AID 1714; 3,700 compounds, 49% hits;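 active = thallium entry rate above the same plate's blocked-transporter control wells by more than 3 SD; inconclusive = the two repeat wells disagree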;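 note: raw slope of fluorescence over initial fluorescence between 10 and 20 s after thallium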
# KCC2 secondary2 – KCC2 (human) modulation, second secondary assay; shares compounds with KCC2 mod; normalized thallium flux at 10 µM; 3,700 compounds, 23% hits; HEK293-KCC2, thallium flux FluoZin2 fluorescence; actives lie on both sides; F/F0 rise rate, 10–20 s post-thallium;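 active = thallium flux slope more than 3 SD above or below the plate's solvent-only control mean, mostly below; inconclusive = the two repeat wells disagreed; inactive = no significant shift from solvent-only controls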;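 note: raw slope with 0.1% DMSO as baseline and bumetanide as block control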
# HEK293 Tl flux – parental HEK flux effect, counter-screen | shares compounds with KCC2 mod | HEK293 parental cells, thallium flux FluoZin2, ouabain; baseline-ratio fluorescence slope, 10–20 s after thallium | thallium flux rate (normalised fluorescence) at 10 µM | 3,700 compounds, 46% hits | AID 1716;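 active = thallium flux rate significantly above the same plate's solvent-only control wells, beyond their mean plus 3 SD; inconclusive = the two replicate wells gave conflicting results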
# KCC2 retest ouab – confirmation of human KCC2 modulators with ouabain | shares compounds with KCC2 mod | HEK293-KCC2, thallium flux FluoZin2 fluorescence; bidirectional: low = inhibitor, high = activator | raw Tl+ flux slope (below DMSO = inhibition, above = activation) at 10 µM | 3,700 compounds, 48% hits | AID 1717;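 active = thallium flux slope beyond 3 SD from same-plate DMSO control mean in most replicates, usually higher, sometimes lower; inconclusive = repeat tests gave conflicting results; inactive = no significant difference from controls in most replicates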;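 note: slope of initial-normalized fluorescence between seconds 10 and 20 after thallium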
# HEK293 Tl flux2 – parental HEK flux effect, counter-screen 2; shares compounds with KCC2 mod; HEK293 parental, thallium flux FluoZin-2 fluorescence slope; thallium flux slope at 10 µM; 3,700 compounds, 33% hits; AID 1718;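 active = thallium flux slope above the same plate's solvent-control mean plus 3 SD in both duplicate wells; inconclusive = duplicate wells that disagreed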;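 note: run without ouabain in cells lacking the KCC2 cotransporter; slope of fluorescence scaled to its starting value between 10 and 20 s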
# * marks the source's active call; other numbers are inactive results; i = inactive; ? = inconclusive; · = no result given. The list is not random: actives were taken first. Their share in the collection is about 4.7%.
SMILES,MrgX1 antagonist,RGS4 act,RGS4 inh,MrgX1 ag,MrgX1 PAM,KCC2 mod,KCC2 secondary,KCC2 bumet counter,KCC2 secondary2,HEK293 Tl flux,KCC2 retest ouab,HEK293 Tl flux2
Cc1ccc(CCNC(=O)c2ccc(CS(=O)(=O)Cc3ccccc3F)o2)cc1,i,i,i,i,i,-6.8*,0.0064,?,?,0.0074,0.018,0.012
NC(=S)NNC(=O)c1cccc(Cl)c1,i,i,i,i,i,5.6*,?,?,0.032,0.01*,0.019,?
CC(=O)c1cccc(NC(=O)Nc2ccc(C(=O)N3CCOCC3)cc2)c1,i,i,i,i,i,-3.1*,0.0089,0.0066,0.034,0.0077,0.021,0.011
CN(CC(=O)Nc1cc([N+](=O)[O-])ccc1Cl)Cc1ccc(Br)cc1,i,i,i,i,i,-0.63,·,·,·,·,·,·
CCc1ccc(NC(=O)C(=S)NC2CCCCC2)cc1,i,i,i,i,i,0.15,·,·,·,·,·,·
CCN(CC(=O)NC(c1ccccc1)c1ccccc1)Cc1nc2ccccc2c(=O)[nH]1,i,i,i,i,i,-0.35,·,·,·,·,·,·
COc1cccc(NC(=O)COC(=O)c2nc3nccc(C)n3n2)c1,i,i,i,i,i,-5.4*,0.0077,0.0042,0.03,?,0.018,0.011
CN(C)CC(CCC(CN(C)C)C(O)(c1ccccc1)c1ccccc1)C(O)(c1ccccc1)c1ccccc1 (configuration not stated),·,i,i,·,·,·,·,·,·,·,·,·
O=C(O)CN1C(=O)C2(OCCO2)c2cc(Br)ccc21,i,i,i,i,i,·,·,·,·,·,·,·
COc1ccc(/C=C2\SC(=N)N(c3nccs3)C2=O)cc1OC,i,i,i,i,i,4.6*,0.0066,0.032*,0.033,0.022*,0.029*,0.019*
CCC(=O)Nc1ccc(C2=Nn3c(nnc3C(C)C)SC2)cc1,i,i,i,i,i,·,·,·,·,·,·,·
O=C(NNC(=O)c1ccccc1Br)c1cccc(Cl)c1,i,i,i,i,i,1.3,·,·,·,·,·,·
CCOC(=O)NC(=S)Nc1ccc(C(C)(C)C)cc1,i,i,i,i,i,139*,0.026*,0.085*,0.039,0.065*,0.067*,0.02*
COc1cccc(NC(=O)CN(C2=NC3CS(=O)(=O)CC3S2)c2cccc(C)c2)c1 (configuration not stated),i,i,i,i,i,·,·,·,·,·,·,·
Cc1ccc(S(=O)(=O)N2CCC(C(=O)NCc3ccccc3Cl)CC2)cc1,i,i,i,i,i,-2.9*,0.0052,0.0045,0.028,0.0071,0.015*,0.011
COc1ccc(S(=O)(=O)N2CCCCC2)cc1NC(=O)CSc1ncnc2ccccc12,i,i,i,i,i,-3.3*,0.0081,0.0054,0.032,?,0.015*,0.011
c1ccc(CSC2=NNC(c3ccccn3)S2)cc1 (configuration not stated),i,i,i,i,i,28*,?,0.026*,?,0.015*,0.025*,0.018*
CCCCC(=O)NC(=S)Nc1cccc(Cl)c1N1CCCCC1,i,i,i,i,i,0.011,·,·,·,·,·,·
COc1ccc(CCN2CCCn3c2nc2c3c(=O)n(Cc3ccccc3F)c(=O)n2C)cc1OC,i,i,i,i,i,-0.055,·,·,·,·,·,·
Cc1ncccc1C(=O)N1CCCC(CNC(=O)c2ccc(-c3ccccc3)cc2)C1 (configuration not stated),i,i,i,i,i,-4.4*,0.011,0.0057,?,0.0081,0.017*,0.011
Cc1csc(NC(C)c2nc3cc(Cl)c(N4CCCCC4)cc3n2CCOCCO)n1 (configuration not stated),i,i,i,i,i,·,·,·,·,·,·,·
COc1ccccc1CNC(=O)CCCn1nc(C)n2ccnc2c1=O,i,i,i,i,i,·,·,·,·,·,·,·
CCOC(=O)/C(C)=N/NC(=O)c1ccc([N+](=O)[O-])cc1,i,i,i,i,i,23*,0.0094*,0.032*,0.038*,0.034*,0.039*,0.025*
COc1ccc(S(=O)(=O)N2CCC(C(=O)N[C@@H](C)C(=O)NCc3ccncc3)CC2)cc1,i,i,i,i,i,·,·,·,·,·,·,·
COc1cccc(NC(=S)NN=C2CCCCCC2)c1,·,i,i,·,·,39*,0.019*,0.1*,?,0.041*,0.05*,0.017*
SMILES,MrgX1 antagonist,RGS4 act,RGS4 inh,MrgX1 ag,MrgX1 PAM,KCC2 mod,KCC2 secondary,KCC2 bumet counter,KCC2 secondary2,HEK293 Tl flux,KCC2 retest ouab,HEK293 Tl flux2
CCCN1Cc2cccc(C(=O)Nc3ccc(C)cc3)c2C1=O,i,i,i,i,i,·,0.0058,0.0043,0.028,0.0073,0.018,0.0099
CCCC(=O)Nc1nc(CC(=O)OCC)cs1,i,i,i,i,i,0.12,·,·,·,·,·,·
Cc1cccc(Nc2nnc(SCC(=O)Nc3ncc(C(F)(F)F)cc3Cl)s2)c1C,i,i,i,i,i,-3.6*,0.0059,0.0052,0.024*,0.0067,?,0.01
COc1ccc(N=Nc2ccc(O)c3ncccc23)cc1,i,i,i,i,i,32*,0.019,0.034*,0.032,0.02*,0.027*,0.019*
CSc1nc2[nH]c3c(c2c2ncnn12)CCCC3,i,i,i,i,i,-0.014,0.0088,0.0061,0.032,0.0075,0.019,0.011
CCSC1=C(C#N)C2(CCCCC2)C(C#N)=C(N)N1,i,i,i,i,i,-4.1*,0.0074,0.0054,0.03,?,0.019,0.0093
Cc1ccc2oc(-c3ccc(C)c(NC(=S)NC(=O)c4cccs4)c3)nc2c1,i,i,i,i,i,4.6*,0.011,0.012*,0.034,?,?,0.011
